Usually EC50 stands for the midpoint of the concentration-response curve. As a reminder, the IC50 is the concentration at which inhibition is half-maximal. As a reminder, the inhibition is the drop in the measured response relative to a control, in per cent.

The source made the active and inactive calls. The calls are words filed in the database; no cut-off is given here. Bounds are passed on as bounds.

The target of data set [1] is T1, NAD-dependent protein deacylase sirtuin-6 (Homo sapiens, UniProt Q8N6T7). The data set is described as follows: Activation of N-terminal his-tagged human SIRT6 expressed in Escherichia coli M15 [pREP4] assessed as increase in deacetylation activity incubated for 2 hrs using Ac-RYQK(Ac)-AMC substrate by FDL assay relative to control.
T1 sequence (Q8N6T7 whole entry): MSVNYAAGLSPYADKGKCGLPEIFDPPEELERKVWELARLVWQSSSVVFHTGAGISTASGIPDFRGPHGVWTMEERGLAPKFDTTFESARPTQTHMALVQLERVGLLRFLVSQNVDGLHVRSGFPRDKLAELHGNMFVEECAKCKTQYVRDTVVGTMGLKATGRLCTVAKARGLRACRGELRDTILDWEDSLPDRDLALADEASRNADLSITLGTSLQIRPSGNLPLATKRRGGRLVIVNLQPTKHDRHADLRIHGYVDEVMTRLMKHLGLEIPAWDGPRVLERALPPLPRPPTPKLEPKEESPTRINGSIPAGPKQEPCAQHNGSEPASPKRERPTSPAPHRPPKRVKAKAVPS
For data set [2], the system named is BXPC-3. The data set is described as follows: Antiproliferative activity against human BxPC3 cells assessed as reduction in cell viability incubated for 72 hrs by MTT assay. The class given is functional, cell-based. In outline:
(§1)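 PDAC cells grown in DMEM or RPMI1640 with 10% FBS and penicillin/streptomycin at 37 °C, 5% CO2. Plated in triplicate, then treated with a concentration series for 72 h. Viability read by MTT. IC50 calculated from dose-response curves.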

In data set [3] the test system is MIA PaCa-2. Kind of data set: Antiproliferative activity against human MIAPaCa2 cells assessed as reduction in cell viability incubated for 72 hrs by MTT assay. The class given is functional, cell-based. In outline: as §1
For orientation: Tetrazolium dyes change colour on reduction, which living cells bring about.

Data set [4] has as its system SW-620. Kind of data set: Antiproliferative activity against human SW620 cells assessed as reduction in cell viability incubated for 72 hrs by MTT assay. The format is functional, cell-based.
The subject of data set [5] is NCI-H526. Kind of data set: Antiproliferative activity against human NCI-H526 cells assessed as reduction in cell viability incubated for 72 hrs by MTT assay. The class given is functional, cell-based.
The subject of data set [6] is ASPC1. Kind of data set: Inhibition of colony formation in human AsPC1 cells incubated for 9 to 18 days by crystal violet staining based assay. The class given is functional, cell-based. Summed up: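 Cells are seeded per well at the line-specific density: BXPC-3 750, PANC-1 500, AsPC-1 2200, MIAPaCa-2 500. Compound at several concentrations is added after 24 h. Incubation runs 9–18 days (BXPC-3 18 days, PANC-1 14 days). Cells are then fixed with 4% paraformaldehyde and stained with crystal violet, and colonies of more than 50 cells are counted.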

Data set [7] relates to PANC-1. Kind of data set: Inhibition of cell migration of human PANC1 cells at 10 umol/L incubated for 24 hrs by inverted microscopy relative to control. The format is functional. Conditions: PANC-1, 24 h. Summed up:
(§2)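 PDAC cells are grown to a confluent monolayer at 37 °C in 5% CO2. The monolayer is scratched with a 200 μL pipette tip to make a gap of constant width, then washed with PBS. Cells are exposed to a range of compound concentrations. They are imaged by inverted microscope after 24 h. Migrated cells are counted by hand, and inhibition is expressed relative to untreated wells (100%).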

For data set [8], the system named is BXPC-3. Kind of data set: Inhibition of cell migration of human BxPC3 cells at 10 umol/L incubated for 24 hrs by inverted microscopy relative to control. The format is functional. Conditions: BXPC-3, 24 h. Summed up: as §2
Data set [9] deals with T1, NAD-dependent protein deacylase sirtuin-6. Kind of data set: Binding affinity to SIRT6 in human BxPC3 cells assessed as protection of SIRT6 protein from temperature-dependent degradation at 25 uM incubated for 72 hrs by CETSA. Conditions: BXPC-3. The format is cell-based. Summed up:
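Cells treated with compound (25 μM) or DMSO for 72 h, washed, resuspended in PBS with protease inhibitor cocktail, split into aliquots heated 3 min at a temperature gradient. Lysed by three freeze–thaw cycles, centrifuged at 4 °C for 15 min; soluble SIRT6 in supernatant detected by western blot. Triplicate.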

For data set [10] the target is unchanged. The data set is described as follows: […] in human PANC1 cells assessed as reduction in H3K18ac levels incubated for 72 hrs by Western blot analysis. Conditions: PANC-1. The class given is cell-based. In outline:
(§3)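 Cells incubated 72 h with various compound concentrations; whole-cell RIPA lysates with protease inhibitors, BCA-normalised, separated on 12% SDS-PAGE, transferred to PVDF, blocked in 5% milk or BSA. Probed 10 h at 4 °C with antibodies to SIRT6, acetyl-H3K9/K18/K56, total H3, Lin28b, Myc, IGF2BP3, β-actin; HRP secondary, chemiluminescent detection.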
(In general: A western blot detects proteins with antibodies after separation by electrophoresis.)

For data set [11] the target is unchanged. Kind of data set: […] in human PANC1 cells assessed as reduction in Lin28b expression levels at 25 uM incubated for 72 hrs by Western blot analysis. The following applies: PANC-1. The format is cell-based. Summed up:
as §3

The target is the same in data set [12]. Kind of data set: […] in human PANC1 cells assessed as reduction in IGF2BP3 expression levels at 25 uM incubated for 72 hrs by Western blot analysis. The format is cell-based. The following applies: PANC-1. In outline:
as §3

Data set [13] concerns PANC-1. The data set is described as follows: Antitumor activity against human PANC1 cells xenografted in BALB/c nude mouse assessed as slowing of tumor growth at 100 to 150 mg/kg/day, po for 30 days. The format is functional, organism-based. Summed up:
(§4)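 Female BALB/c nude mice, 6-8 weeks old, injected subcutaneously in the right flank with 5×10^6–1×10^7 PANC-1 cells. At 130-150 mm³, mice randomized into 4 groups (n = 6) and dosed orally once daily for 30 days against vehicle. Tumor volume followed over time. Inhibition rate assessed against control.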
Background: A xenograft is tissue or cells of one species grown in another, often human tumour cells in immunodeficient mice.

In data set [14] the test system is PANC-1. The data set is described as follows: Antitumor activity against human PANC1 cells xenografted in BALB/c nude mouse assessed as inhibition of tumor growth at 150 mg/kg/day, po for 30 days relative to control. The format is functional. The following applies: PANC-1, po, 720 h, read-out: TGI. Summed up:
as §4

Data set [15] is described as follows: Toxicity in BALB/c nude mouse xenografted with human PANC1 cells assessed as induction of body weight loss at 100 to 150 mg/kg/day, po for 30 days. The format is organism-based, PANC-1. Conditions: in vivo, 720 h. In outline: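 Female BALB/c nude mice, 6–8 weeks old, received 5×10⁶–1×10⁷ PANC-1 cells subcutaneously in the right flank. Once tumors reached 130–150 mm³, mice were randomized (n = 6) to vehicle or 100 or 150 mg/kg/d given orally for 30 days. Body weight and toxicity were monitored against the vehicle group.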

Data set [16] concerns the target T1, NAD-dependent protein deacylase sirtuin-6. The data set is described as follows: In-vivo activation of SIRT6 in BALB/c nude mouse xenografted with human PANC1 cells assessed as reduction in Lin28b expression at 150 mg/kg/day, po for 30 days by IHC analysis. The class given is functional, organism-based. The following applies: PANC-1. Summed up: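 Female BALB/c nude mice (6–8 weeks) bearing subcutaneous PANC-1 xenografts (5×10⁶–1×10⁷ cells, right flank), randomised at 130–150 mm³ tumours; oral dosing daily for 30 days versus vehicle (n=6). Tumour tissue stained by immunohistochemistry.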

Data set [17] is described as follows: AUC (0 to infinity) in Sprague-Dawley rat at 10 mg/kg, po after 0.083 to 24 hrs by LC-MS/MS analysis. The format is ADME, organism-based. On the set-up: dose 10 mg/kg, time infinity, route oral. The following applies: in vivo. In outline:
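Male Sprague-Dawley rats, 6-8 weeks old. Dosing solution of 10 (PO) or 2 (IV) mg/mL in 5% DMSO, 10% Solutol and 85% saline, pH 7. Blood taken by cardiac puncture at 0.083–24 h (PO) or 0.25–24 h (IV). Plasma levels measured by LC-MS/MS. Values are mean ± SD, n = 3.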

Data set [18] has as its target Histone deacetylase 1 (Homo sapiens, UniProt Q13547). The data set is described as follows: Inhibition of HDAC1 (unknown origin) by FDL assay. In outline:
(§5)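 Selectivity testing by FDL assay at concentrations up to 200 µM. SIRT1-2 assays run by an outside contract provider. Values reported as IC50.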

Data set [19] deals with Histone deacetylase 11 (Homo sapiens, UniProt Q96DB2). The data set is described as follows: Inhibition of HDAC11 (unknown origin) by FDL assay. Summed up:
as §5

Data set [20] deals with T1, NAD-dependent protein deacylase sirtuin-6. Kind of data set: Activation of N-terminal his-tagged human SIRT6 expressed in Escherichia coli M15 [pREP4] assessed as increase in deacetylation activity incubated for 2 hrs using Ac-RYQK(Ac)-AMC substrate by HPLC analysis.

Histone deacetylase 1, sequence (Q13547 whole entry): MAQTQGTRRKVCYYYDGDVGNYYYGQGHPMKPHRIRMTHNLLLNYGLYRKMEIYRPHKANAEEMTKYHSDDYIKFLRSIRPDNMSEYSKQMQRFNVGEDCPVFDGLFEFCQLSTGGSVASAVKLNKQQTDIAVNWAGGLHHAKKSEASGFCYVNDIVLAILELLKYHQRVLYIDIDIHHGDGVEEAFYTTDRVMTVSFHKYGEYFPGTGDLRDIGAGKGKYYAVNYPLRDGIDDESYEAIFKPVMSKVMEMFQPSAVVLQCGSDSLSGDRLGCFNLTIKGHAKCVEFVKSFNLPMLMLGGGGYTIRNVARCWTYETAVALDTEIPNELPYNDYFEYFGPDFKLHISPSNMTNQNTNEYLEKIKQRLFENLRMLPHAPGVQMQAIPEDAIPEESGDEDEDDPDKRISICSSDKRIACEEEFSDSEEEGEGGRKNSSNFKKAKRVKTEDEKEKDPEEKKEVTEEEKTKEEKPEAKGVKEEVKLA
Histone deacetylase 11, sequence (Q96DB2 whole entry): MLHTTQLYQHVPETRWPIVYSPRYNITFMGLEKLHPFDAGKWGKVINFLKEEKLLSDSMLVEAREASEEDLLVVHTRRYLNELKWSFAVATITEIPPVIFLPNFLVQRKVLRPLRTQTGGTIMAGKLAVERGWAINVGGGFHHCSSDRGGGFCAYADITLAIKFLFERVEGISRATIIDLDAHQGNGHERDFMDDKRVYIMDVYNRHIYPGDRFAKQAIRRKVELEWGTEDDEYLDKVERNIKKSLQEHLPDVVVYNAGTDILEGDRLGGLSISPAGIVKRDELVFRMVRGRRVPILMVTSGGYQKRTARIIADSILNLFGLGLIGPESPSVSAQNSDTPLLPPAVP

For the molecule `O=C(NC(c1ccccc1)c1ccccc1)c1cc(-c2cc3ccccc3o2)nc2ccccc12`, the EC1.5 in data set [1] came to 0.58 µM. Also, the EC50 in data set [1] was 5.35 µM. Also, the Activity result in data set [2] is “Dose-dependent effect”; in [3] it was “Dose-dependent effect”; in data set [13], “Dose-dependent effect”; in data set [15], “Non-Toxic”. Further, the half-maximal inhibitory concentration (IC50) in [2] (BXPC-3, 72 h) was 8.27 µM; in [3] (MIA PaCa-2, 72 h) it was 7.1 µM; in [18], above 200 µM; in data set [19] it was above 200 µM. For the same molecule, the outcome in data set [4], in data set [5], in [9], in data set [16] and in data set [20] was Active. The inhibition result in data set [6] and in data set [10] was “Dose-dependent effect” each time. In addition, the inhibition at 10 µM in data set [7] amounted to 87.8%; in [8], 70%. Besides, the inhibition result in data set [11] and in data set [12] was “Active” each time. The inhibition in vivo at 150 mg/kg/day in data set [14] stood at 90.2%. Besides, the AUC in data set [17] was determined as 755.57 ng·mL·h.

The record behind these values is ChEMBL document CHEMBL4622973, “Discovery of Potent Small-Molecule SIRT6 Activators: Structure-Activity Relationship and Anti-Pancreatic Ductal Adenocarcinoma Activity” (J Med Chem, 2020).
